Experimental data from different studies.
Lines come from different studies, so protocols differ.
Observed: enzyme activity
Mode: inhibitor
EGFR: Epidermal growth factor receptor (EGFR, Homo sapiens, UniProt P00533)
EGFR L858R/T790M: Epidermal growth factor receptor (EGFR, Homo sapiens, UniProt P00533, L858R/T790M)
EGFR C797S/L858R/T790M: Epidermal growth factor receptor (EGFR, Homo sapiens, UniProt P00533, C797S/L858R/T790M)

COc1cc2ncnc(Nc3ccc(OCCCn4ccnc4[N+](=O)[O-])c(Cl)c3)c2cc1OCCCN1CCOCC1
IC50 (EGFR; FRET): 180 nM

COc1ccc(-c2nn(-c3ccc(S(C)(=O)=O)cc3)cc2/C=N/N=c2\[nH]c(-c3ccc(Br)cc3)cs2)cc1
IC50 (EGFR L858R/T790M): 31 nM

COc1cc2c(Nc3ccc(OCCCn4ccnc4[N+](=O)[O-])c(Cl)c3)ncnc2cc1OCCCN1CCOCC1
IC50 (EGFR; FRET): 330 nM

C=CC(=O)Nc1cc(Nc2nc(N3CCc4sccc4C3)c3cccnc3n2)c(OC)cc1N1CCC(N(C)C)CC1
IC50 (EGFR; ELISA): > 1000 nM

CCN(CC)CCCn1cccc1/C=N/NC(=O)Nc1cc2c(Nc3ccc(F)c(Cl)c3)ncnc2cc1O[C@H]1CCOC1
IC50 (EGFR L858R/T790M): 12.8 nM

C=C(Cl)C(=O)Nc1cc(Nc2nc(N3CCOCC3)c3sccc3n2)c(OC)cc1N(C)CCN(C)C
IC50 (EGFR C797S/L858R/T790M; ELISA): > 1000 nM

COCCOc1cc2ncnc(Nc3ccc(OCCCn4ccnc4[N+](=O)[O-])c(Cl)c3)c2cc1OCCOC
IC50 (EGFR; FRET): 400 nM

CN1CCN(C/C=N/NC(=O)Nc2cc3c(Nc4ccc(F)c(Cl)c4)ncnc3cc2O[C@H]2CCOC2)CC1
IC50 (EGFR): 1.8 nM

C=C(Cl)C(=O)Nc1cc(Nc2nc(N3CCc4sccc4C3)c3sccc3n2)c(OC)cc1N(C)CCN(C)C
IC50 (EGFR C797S/L858R/T790M; ELISA): > 1000 nM

Nc1ccc(-c2csc(Nc3ccc4c(O)ncnc4c3)n2)cc1
IC50 (EGFR; ELISA): 14.2 nM

C=C(Cl)C(=O)Nc1cc(Nc2nc(Nc3cnn(C)c3)c3sccc3n2)c(OC)cc1N1CCN(C)CC1
IC50 (EGFR L858R/T790M; ELISA): 173 nM

C=CC(=O)Nc1cc(Nc2nccc(Nc3cc(Cl)c(F)cc3C(C)(C)O)n2)c(OC)cc1N1CC[C@@H](N(C)C)C1
IC50 (EGFR; with preincubation): 226 nM

OCc1ccc(Nc2ccc3ncnc(Nc4cccc(C(F)(F)F)c4)c3c2)cc1
IC50 (EGFR; radiometric): 8.67 nM

CC(C)Cc1ccc(-c2nn(-c3ccc(S(C)(=O)=O)cc3)cc2/C=N/N=c2\[nH]c(-c3ccc([N+](=O)[O-])cc3)cs2)cc1
IC50 (EGFR L858R/T790M): 164 nM

O=C(N/N=C/CN1CCCCC1)Nc1cc2c(Nc3ccc(F)c(Cl)c3)ncnc2cc1O[C@H]1CCOC1
IC50 (EGFR): 0.1 nM

COc1ccc(-c2nn(-c3ccc(S(C)(=O)=O)cc3)cc2C=N/N=c2\[nH]c(-c3ccc([N+](=O)[O-])cc3)cs2)cc1
IC50 (Epidermal growth factor receptor (EGFR, Homo sapiens, UniProt P00533, L858R)): 31 nM

Oc1ncnc2cc(Nc3nc(-c4ccccc4)cs3)ccc12
IC50 (EGFR; ELISA): 10 nM

C=C(Cl)C(=O)Nc1cc(Nc2nc(Nc3cnn(C)c3)c3sccc3n2)c(OC)cc1N(C)CCN(C)C
IC50 (EGFR; ELISA): 100 nM

CN(C)C/C=N/NC(=O)Nc1cc2c(Nc3ccc(F)c(Cl)c3)ncnc2cc1O[C@H]1CCOC1
IC50 (EGFR): 0.2 nM

C=CC(=O)Nc1cc(Nc2nccc(-c3cn(C4CC4)c4ccccc34)n2)c(OC)cc1N(C)CCN(C)C
IC50 (Epidermal growth factor receptor (EGFR, Homo sapiens, UniProt P00533, L861Q); TR-FRET): 1.07 nM

COc1cc2ncnc(NCCSc3ccc(Cl)cc3)c2cc1OC
IC50 (EGFR; mobility shift): 320 nM

Oc1ncnc2cc(Nc3nc(-c4ccc(Br)cc4)cs3)ccc12
IC50 (EGFR; ELISA): 4.96 nM

CCC(=O)Nc1cc(Nc2nc(N3CCc4sccc4C3)c3cccnc3n2)c(OC)cc1N1CCSCC1
IC50 (EGFR; ELISA): > 1000 nM

COc1cc2ncnc(Nc3ccc(F)c(Cl)c3)c2cc1NC(=O)N/N=C/c1cccn1CCCN(C)C
IC50 (EGFR L858R/T790M): 24.3 nM

Cc1ccc(-c2csc(Nc3ccc4c(O)ncnc4c3)n2)cc1
IC50 (EGFR; ELISA): 8.59 nM

O=C(N/N=C/CN1CCOCC1)Nc1cc2c(Nc3ccc(F)c(Cl)c3)ncnc2cc1O[C@H]1CCOC1
IC50 (EGFR): 1.5 nM

COC(=O)/C=C/c1ccc2ncnc(Nc3cccc(C(F)(F)F)c3)c2c1
IC50 (EGFR; radiometric): 19.1 nM

O=C(N/N=C/c1cccn1CCCN1CCCCC1)Nc1cc2c(Nc3ccc(F)c(Cl)c3)ncnc2cc1O[C@H]1CCOC1
IC50 (EGFR L858R/T790M): 11.4 nM

COc1cc2ncnc(Nc3ccccc3)c2cc1OC
IC50 (EGFR; mobility shift): 14 nM

COc1cc2ncnc(Nc3ccc(F)c(Cl)c3)c2cc1NC(=O)N/N=C/c1cccn1CCN(C)C
IC50 (EGFR L858R/T790M): 21.7 nM

Fc1ccc(-c2n[nH]cc2C=NNc2ccnc3cc(Cl)ccc23)cc1
IC50 (EGFR; mobility shift): 73000 nM
